DSG3 Ab inh – inhibitors of pemphigus antibody binding to human desmoglein-3; P32926; DSG3-coupled beads, scFv-anti-DSG3-GFP binding, flow cytometry; stronger effect = lower value; binding (percent of control), % at 10 µM; 310,000 compounds, 0.48% hits; AID 588358;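 active = binding more than 3 SD below its plate's average and above zero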
TRPC6 act – activators of mouse TRPC6 channel | 310,000 compounds, 0.13% hits | Q61143 | HEK293-TRPC6 membrane potential dye fluorescence; stronger effect = higher value | B-score at 10 µM;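 active = B-score of the integrated fluorescence ratio above library mean plus 3 SD, and starting fluorescence ratio within library mean plus 5 SD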;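 note: higher score means more depolarization so channel activation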
TRPC4 PAM – allosteric potentiators of mouse TRPC4 channel. HEK293 TRPC4beta/mu-opioid, DAMGO EC20, Fluo-4 Ca2+ flux; stronger effect = higher value. Q9QUQ5. B-score at 10 µM. 310,000 compounds, 0.42% hits;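 active = B-score of calcium response area above 5 SD of library B-scores, with initial fluorescence ratio within 5 SD of library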
TRPC4 agonist – opens the mouse TRPC4 cation channel. AID 2237. 310,000 compounds, 0.49% hits. B-score at 10 µM. HEK293 TRPC4beta/mu-opioid, Fluo4 calcium fluorescence; stronger effect = higher value;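 active = B-score above 5 SD of library B-scores, and initial fluorescence ratio not above library mean plus 5 SD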;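 note: positive B-score marks a calcium rise read as TRPC4 activation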
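Material: TRPC4beta and mu-opioid receptor HEK293 stable cells | Incubation: 45 min room-temperature Fluo4 loading, 110 s read | Detection: Kinetic Fluo4 calcium fluorescence | Measure: Integrated baseline-normalised fluorescence ratio, converted to per-well B score | Benchmarks: Low control buffer alone, high control maximal DAMGO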
TRPC4 inh – TRPC4 (mouse) channel inhibition; Q9QUQ5; HEK293 TRPC4beta/mu-opioid, DAMGO-evoked Fluo4 calcium flux; stronger effect = lower value; 300,000 compounds, 0.39% hits; B-score at 10 µM; AID 2247;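 active = B-score over 3 SD under the library average, no early fluorescence shift, positive overall ratio signal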
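material = TRPC4beta/mu-opioid receptor HEK293 cell line | probe or stimulus = sequential submaximal and maximal DAMGO stimulation | compound dosing = one concentration per compound | measured by = Fluo4 Ca2+ flux fluorescence | evaluation = integrated fluorescence ratio relative to baseline, converted to per-well B score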
TRPC6 inhibitor – mouse TRPC6 channel inhibition | Q61143 | HEK293-TRPC6, membrane potential dye, ACh-evoked depolarization; stronger effect = lower value | B-score at 10 µM | 310,000 compounds, 1.1% hits | AID 2553;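 active = B-score under library mean minus 3 SD, initial fluorescence not abnormally high, positive integrated signal ratio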;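 note: B-score derived from integrated fluorescence ratio over the kinetic read; more negative B-score means stronger inhibition of depolarization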
Of the large screens only hits and unclear results are named; the others gave an inactive call; ! = repeats disagree. Most compounds without a hit are left out; they make up all but 2.5% or so of the library.

CC(C)NC(=O)C1(S(=O)(=O)c2ccccc2)CC=CC1	none
Cc1cccc(-n2ccnc2CN2CCN(C3CCCC3)C(CCO)C2)c1 (configuration not stated)	none
Cc1ccc(NC(=O)CCCN2C(=O)/C(=C/C=C/c3ccccc3)SC2=S)cc1	DSG3 Ab inh 85
COC(=O)c1sc(SC)c(S(=O)(=O)C(C)C)c1N/N=C(\C#N)C(=O)c1ccccc1	none
C=CCN1CC(=O)N2C(c3ccccc3)c3[nH]c4ccccc4c3C[C@H]2C1=O (some centres not stated)	TRPC4 PAM 13
CN(C)CCNc1ncnc2ccccc12	TRPC4 PAM 11
COc1ccc(-c2n[nH]c(C)c2-c2ccc(Cl)cc2)c(O)c1	none
O=C(CS(=O)CC(=O)NC12CC3CC(CC(C3)C1)C2)Nc1ccc(F)cc1 (configuration not stated)	none
Clc1ccc(CSc2ccc(-c3ccccn3)nn2)cc1	DSG3 Ab inh 13
CC(C)(C)[C@@H]1C=C(C(=O)NCc2ccccc2)O[C@H](OCc2ccc(CO)cc2)C1	TRPC4 PAM 13
Cn1c(=O)c2c(nc(CN3CCN(Cc4ccccc4)CC3)n2Cc2ccc(Cl)cc2)n(C)c1=O	none
O=[N+]([O-])c1cnc2nc(-c3ccncc3)nn2c1O	none
O=C(O)COc1ccc(/C=N/NC(=O)c2ccc(-c3csc(Nc4ccc(Cl)cc4)n3)cc2)cc1	DSG3 Ab inh 30.6
Cc1cc(OCCCN2CCCC2)ccc1Cl	TRPC4 PAM 12
NC(=S)N/N=C/c1c(O)ccc2ccccc12	none
Cc1cc(/C=N/n2c(COc3ccccc3C)nc3ccccc3c2=O)c(O)c([N+](=O)[O-])c1	none
COc1cccc(C(=O)N(c2ccc(C)cc2)C2C=CS(=O)(=O)C2)c1 (configuration not stated)	none
C/C(=C\c1cccc(Cl)c1Cl)C(=O)c1c(C)cc(C)[nH]c1=O	TRPC4 PAM 19
COc1ccc(C(C)=O)cc1COc1cc(C)c(Cl)c(C)c1	none
O=C(Nc1ccccc1)c1ccc(Br)c(S(=O)(=O)Nc2ccccn2)c1	none
CC(=O)Nc1cc(NC(C)=O)cc(C(=O)N2CCCC3CCCCC32)c1 (configuration not stated)	none
CN(C)CCn1c(=O)n(C2CCCCC2)c(=O)c2c3c(sc21)CCCCC3	none
CCOc1ccc(C(CC(=O)O)NS(=O)(=O)c2ccc(C)cc2)cc1OC (configuration not stated)	none
O=C(Cc1ccccc1F)Nc1ccc(S(=O)(=O)N2CCCC2)cc1	none (no result: TRPC6 act, TRPC4 PAM, TRPC4 agonist, TRPC4 inh, TRPC6 inhibitor)
CCOc1ccc(C(=O)NCC(c2cccs2)N2CCOCC2)cc1 (configuration not stated)	none (no result: TRPC6 act, TRPC4 PAM, TRPC4 agonist, TRPC4 inh, TRPC6 inhibitor)
CN(C)c1ccc(Nc2ccc([N+](=O)[O-])cn2)cc1	none
NC(=O)C[n+]1cccc2ccccc21	none
Cc1ccccc1C(=O)N1CCC(C(=O)N(CC(C)C)c2c(N)n(Cc3ccccc3)c(=O)[nH]c2=O)CC1	DSG3 Ab inh inconclusive
CC12CCC(c3c(C(=O)N4CCOCC4)nn(-c4ccccc4)c31)C2(C)C (configuration not stated)	TRPC4 PAM 10
C/C(=N/NC(=O)c1ccc(Cn2cccn2)o1)c1cccc(NC(=O)c2ccncc2)c1	TRPC4 agonist 62, TRPC4 inh -6
O=C(NCc1ccc(F)cc1)C(=O)NCC1OCCCN1S(=O)(=O)c1cccs1 (configuration not stated)	none
N=c1n(Cc2ccccc2)c2ccccc2n1CC(O)COc1ccc(Cl)cc1Cl (configuration not stated)	TRPC4 PAM 12
CCn1c(N)[n+](CC(=O)Nc2ccc(SC(F)F)cc2)c2ccccc21	TRPC4 agonist 156
CCn1c2ccccc2c2nnc(NN)nc21	TRPC4 PAM 15, TRPC4 agonist 45
O=C1CC(N2CCN(c3nc4ccccc4s3)CC2)C(=O)N1c1ccc(F)cc1 (configuration not stated)	TRPC4 PAM 14
O=C(NC(=S)NCc1ccccc1)C1CC1	DSG3 Ab inh 25
CC(=O)N1CCc2cc(Br)cc(S(=O)(=O)NCCCN(C)Cc3ccccc3)c21	TRPC4 agonist 119
CCCCNC(=O)N1CCN(Cc2cccc(F)c2)CC1	none
CCOC(=O)CC(NS(=O)(=O)c1ccc(OC)c(C)c1)c1cccc([N+](=O)[O-])c1 (configuration not stated)	TRPC4 inh -6
Cc1c(N)c(C(C)(C)C)cc(C(C)(C)C)c1[N+](=O)[O-]	TRPC4 inh -6
Cc1ccccc1CN(C)C1CCN(C)CC1	none
COc1cccc(CN2CCN(C3CCN(c4ccccc4C)CC3)CC2CCO)c1 (configuration not stated)	none
CC(Sc1nc2sc3c(c2c(=O)n1-c1ccccc1)CCCC3)C(=O)O (configuration not stated)	TRPC4 PAM 17
CCN(CC)CCn1c(=N)n(CC(O)COc2cccc(C)c2)c2ccccc21 (configuration not stated)	TRPC4 inh -5 (no result: DSG3 Ab inh)
N#Cc1c(Oc2ccc3ccccc3c2)sc(C(=O)c2ccccc2)c1N	TRPC4 PAM 12
Cc1ccc(NC(=O)CSCC(=O)OC(C)C(=O)Nc2ccc(S(N)(=O)=O)cc2)c(C)c1 (configuration not stated)	none
CCCCn1c(N)c(N(CCOC)C(=O)c2ccc(-c3ccc(C(C)=O)cc3)o2)c(=O)[nH]c1=O	TRPC4 PAM 92
CC(C)CCNc1ncnc2c1nnn2Cc1ccccc1Cl	DSG3 Ab inh 83.9
C#Cc1cccc(C(=O)NC2CCCN(C3Cc4ccccc4C3)C2)c1 (configuration not stated)	TRPC4 agonist 188
COc1ccc(-c2cc(-c3nnc(COC(=O)CC4CC5CCC4C5)o3)c3ccccc3n2)cc1OC (configuration not stated)	none
COc1ccc2cc3cc(C(=O)NCCN4CCN(Cc5ccccc5)CC4)oc3nc2c1	TRPC4 inh -6
NNC(=O)c1ccc(CSc2n[nH]c(=O)[nH]c2=O)cc1	none
COC(=O)Cn1c(CN2CCc3ccccc3C2)nc2c1c(=O)n(C)c(=O)n2C	none
O=C(c1ccco1)N1CCN(S(=O)(=O)c2ccc(Br)cc2)CC1	none
COc1cc(OC)c(OC)cc1CNCCNC(=O)c1ccco1	none (no result: DSG3 Ab inh)
CC1=CC(=C(C#N)C#N)C=C(C)N1Cc1ccc(Cl)cc1	DSG3 Ab inh -3.8
CN(C)C(CNc1ncnc2sccc12)c1ccccc1 (configuration not stated)	TRPC4 agonist 75
Cc1ccn(C(=O)c2ccc(NC(=O)C3CC3)cc2)n1	DSG3 Ab inh 74
O=C(c1ccc(S(=O)(=O)N2CCCCC2)cc1)N(c1ccccn1)C1CCCCC1	none
CCCN(CCC)CCCNC(=O)CCNS(=O)(=O)c1ccc(Br)cc1	TRPC4 agonist 76
OCC1(Cc2ccc(Cl)cc2)CCN(Cc2ccccc2F)CC1	TRPC4 inh -6
COc1ccc(C(c2nnnn2C(C)(C)C)N2CCN(c3nc4ccccc4s3)CC2)cc1 (configuration not stated)	none
Cc1cc(NC(=O)CCCN2C(=O)c3cccnc3C2=O)no1	none
CN(C)CCCOC(=O)c1ccc(Cl)cc1Cl	TRPC4 PAM 27

Screens as filed in PubChem BioAssay.
